Series [1] addresses T1, Tyrosine-protein kinase JAK3 (Homo sapiens, UniProt P52333).
T1 sequence (P52333 whole entry): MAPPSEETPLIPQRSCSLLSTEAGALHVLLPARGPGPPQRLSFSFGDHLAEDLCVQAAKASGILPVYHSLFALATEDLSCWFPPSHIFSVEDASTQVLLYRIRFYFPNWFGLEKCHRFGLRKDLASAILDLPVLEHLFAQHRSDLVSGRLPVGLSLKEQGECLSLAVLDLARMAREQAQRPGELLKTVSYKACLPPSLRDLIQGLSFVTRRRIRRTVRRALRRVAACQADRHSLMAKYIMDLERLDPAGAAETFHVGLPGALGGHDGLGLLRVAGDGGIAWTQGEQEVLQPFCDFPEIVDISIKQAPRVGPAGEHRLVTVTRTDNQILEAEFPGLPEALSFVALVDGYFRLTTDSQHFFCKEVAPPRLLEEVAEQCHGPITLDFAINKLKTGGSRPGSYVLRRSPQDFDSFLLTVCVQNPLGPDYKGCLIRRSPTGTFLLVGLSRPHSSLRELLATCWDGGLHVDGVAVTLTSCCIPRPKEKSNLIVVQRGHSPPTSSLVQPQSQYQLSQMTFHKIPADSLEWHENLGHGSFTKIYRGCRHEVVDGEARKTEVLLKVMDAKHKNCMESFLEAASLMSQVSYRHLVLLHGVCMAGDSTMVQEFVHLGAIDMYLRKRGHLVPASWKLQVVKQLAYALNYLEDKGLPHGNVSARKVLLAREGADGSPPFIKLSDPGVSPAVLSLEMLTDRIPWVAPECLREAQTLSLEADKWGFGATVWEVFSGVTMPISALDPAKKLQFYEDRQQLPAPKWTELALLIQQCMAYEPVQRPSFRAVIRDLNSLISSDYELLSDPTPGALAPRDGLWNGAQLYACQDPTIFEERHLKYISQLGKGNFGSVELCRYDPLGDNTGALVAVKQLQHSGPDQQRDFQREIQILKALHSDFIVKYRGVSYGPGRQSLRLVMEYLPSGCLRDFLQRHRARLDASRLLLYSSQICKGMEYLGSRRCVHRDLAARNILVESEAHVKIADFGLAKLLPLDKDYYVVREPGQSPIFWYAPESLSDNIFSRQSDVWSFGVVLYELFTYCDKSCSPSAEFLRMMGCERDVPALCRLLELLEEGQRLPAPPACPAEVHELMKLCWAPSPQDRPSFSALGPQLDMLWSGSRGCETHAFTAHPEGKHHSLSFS
The series can be described thus: Inhibition of recombinant human N-terminal His-tagged JAK3 catalytic domain (795 to 1124 residues) expressed in baculovirus expression system using Biotin-Lyn-Substrate2 after 1 hr by ELISA. The gist of the method: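 Human JAK3 kinase domain with 250 nM biotinylated Lyn substrate peptide and 8 µM ATP (final). Reaction started with enzyme, run 1 h at room temperature on streptavidin plate. Phosphorylation read by anti-phosphotyrosine HRP ELISA. Run in duplicate.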
For orientation: An ELISA detects its analyte on a solid surface through an enzyme-linked reagent.

For series [2], the target named is Tyrosine-protein kinase JAK2 (Homo sapiens, UniProt O60674). The series can be described thus: Inhibition of recombinant human N-terminal His-tagged JAK2 catalytic domain (826 to 1132 residues) expressed in baculovirus expression system using Biotin-Lyn-Substrate2 after 1 hr by ELISA.
Series [3] in a line: Intrinsic clearance in Sprague-Dawley rat liver microsomes at 0.2 uM in presence of NADPH by LC-MS/MS analysis. Type of series: ADME, microsome. The conditions noted are these: read-out: CLH. The essentials: (§1)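 Compound at 0.2 or 1.0 µM incubated with male SD rat liver microsomes (0.2 mg protein/mL) plus 1 mM NADPH and 0.1 mM EDTA in 100 mM phosphate buffer at 37°C. Percentage remaining was measured by LC/MS/MS. Run in duplicate.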

For series [4], the target named is Tyrosine-protein kinase JAK1 (Homo sapiens, UniProt P23458). Put plainly: Inhibition of recombinant human N-terminal GST-tagged JAK1 catalytic domain (850 to 1154 residues) expressed in baculovirus expression system using Biotin-Lyn-Substrate2 after 1 hr by ELISA.
Series [5] can be described thus: Intrinsic clearance in rat liver microsomes. It counts as ADME, microsome. The conditions noted are these: read-out: CLH. The essentials: as §1
In general terms: Microsomes from liver hold many membrane-bound enzymes, among them those of drug oxidation.

A short description of series [6]: Inhibition of JAK1/JAK3 in rat splenocytes assessed as reduction in IL-2-induced T cell proliferation. It counts as cell-based. The gist of the method: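 Male Lewis rat splenocytes, 1.5×10^6 cells/mL in RPMI1640 with 10% FBS and 50 µM 2-mercaptoethanol, primed with concanavalin A 24 h at 37°C to induce IL-2 receptor. Then incubated with IL-2 plus compound at designated concentrations for 3 days. Proliferation read by alamarBlue after 6 h (ex 545/em 590 nm). Duplicate or triplicate wells, IC50 by linear or Sigmoid-Emax regression.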

Series [7] is described as follows: Total clearance in Sprague-Dawley rat at 1 mg/kg, iv administered as single dose by LC-MS/MS analysis. Type of series: ADME, organism-based. The conditions noted are these: in vivo. The gist of the method: (§2)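 Male SD rats (Crl:CD(SD), 7 weeks old), food deprived before dosing; single intravenous dose of 1 mg/kg in 10 v/v% propylene glycol. Blood was sampled at multiple time points up to 24 h. Unchanged compound in plasma was measured by LC/MS/MS. Parameters were calculated from mean plasma concentrations (n=3) at each time point.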

A short description of series [8]: Half life in Sprague-Dawley rat at 1 mg/kg, iv administered as single dose by LC-MS/MS analysis. Type of series: ADME, organism-based. To be noted: in vivo. The essentials: as §2
The nature of series [9]: AUC (0 to infinity) in Sprague-Dawley rat at 1 mg/kg, iv administered as single dose by LC-MS/MS analysis. Type of series: ADME, organism-based. On the set-up: dose 1 mg/kg, time infinity, route intravenous. The conditions noted are these: in vivo. The essentials:
as §2

A short description of series [10]: Volume of distribution at steady state in Sprague-Dawley rat at 1 mg/kg, iv administered as single dose by LC-MS/MS analysis. Type of series: ADME, organism-based. To be noted: in vivo, read-out: Vdss. The gist of the method: as §2
A short description of series [11]: Cmax in Sprague-Dawley rat at 1 mg/kg, po administered as single dose by LC-MS/MS analysis. It counts as ADME, organism-based. Details: dose 1 mg/kg, route oral. To be noted: in vivo. The gist of the method:
(§3)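 Male SD rats (Crl:CD(SD), 7 weeks old), food deprived before dosing; single oral dose of 1 mg/kg in 0.5 w/v% methylcellulose. Blood was sampled at multiple time points up to 24 h. Unchanged compound in plasma was measured by LC/MS/MS. Parameters were calculated from mean plasma concentrations (n=3) at each time point.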

The nature of series [12]: Tmax in Sprague-Dawley rat at 1 mg/kg, po administered as single dose by LC-MS/MS analysis. It counts as ADME, organism-based. To be noted: in vivo. The gist of the method: as §3
A short description of series [13]: Oral bioavailability in Sprague-Dawley rat at 1 mg/kg administered as single dose by LC-MS/MS analysis. It counts as ADME, organism-based. To be noted: in vivo. The essentials:
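Fasted male SD rats, 7 weeks old, given 1 mg/kg as a single dose, orally in 0.5 w/v% methylcellulose and intravenously in 10 v/v% propylene glycol. Plasma was sampled up to 24 h and unchanged compound measured by LC/MS/MS. Bioavailability was derived from mean concentrations (n=3 per time point).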

Series [14] can be described thus: AUC (0 to infinity) in Sprague-Dawley rat at 1 mg/kg, po administered as single dose by LC-MS/MS analysis. Details: dose 1 mg/kg, route oral, time infinity. To be noted: in vivo. It counts as ADME, organism-based. The gist of the method: as §3
Series [15] is described as follows: Inhibition of JAK1/JAK3 in Lewis rat splenocytes assessed as reduction in IL-2-induced T cell proliferation after 3 days by alamar blue assay. To be noted: 72 h. It counts as cell-based. A general note: Alamar Blue is a resazurin reagent that responds to reducing activity.
The nature of series [16]: Half life in Sprague-Dawley rat at 1 mg/kg, po administered as single dose by LC-MS/MS analysis. To be noted: in vivo. Type of series: ADME, organism-based. The essentials: as §3

Results on seven molecules are retold here after ChEMBL document CHEMBL4229549, “Discovery and structural characterization of peficitinib (ASP015K) as a novel and potent JAK inhibitor” (Bioorg Med Chem, 2018).

Broadly, the IC50 is the concentration at which inhibition is half-maximal. By clearance is commonly meant a measure of how efficiently the substance is removed, as volume per time. By half-life is commonly meant the time in which the quantity being followed falls by half. By AUC(0-inf) is commonly meant the area under the concentration-time curve extrapolated to infinity. High values mean more exposure, low ones less exposure. The Cmax is the peak of the concentration-time curve. By Tmax is commonly meant the time at which the peak concentration occurs. By bioavailability is commonly meant dose-corrected exposure relative to a reference, in per cent. Read a low bioavailability as poor availability.

The structures appear in SMILES notation. A value given as a limit tells only on which side of the number the result lay.

Chain of Tyrosine-protein kinase JAK1 (P23458 whole entry, the tested form may be a part): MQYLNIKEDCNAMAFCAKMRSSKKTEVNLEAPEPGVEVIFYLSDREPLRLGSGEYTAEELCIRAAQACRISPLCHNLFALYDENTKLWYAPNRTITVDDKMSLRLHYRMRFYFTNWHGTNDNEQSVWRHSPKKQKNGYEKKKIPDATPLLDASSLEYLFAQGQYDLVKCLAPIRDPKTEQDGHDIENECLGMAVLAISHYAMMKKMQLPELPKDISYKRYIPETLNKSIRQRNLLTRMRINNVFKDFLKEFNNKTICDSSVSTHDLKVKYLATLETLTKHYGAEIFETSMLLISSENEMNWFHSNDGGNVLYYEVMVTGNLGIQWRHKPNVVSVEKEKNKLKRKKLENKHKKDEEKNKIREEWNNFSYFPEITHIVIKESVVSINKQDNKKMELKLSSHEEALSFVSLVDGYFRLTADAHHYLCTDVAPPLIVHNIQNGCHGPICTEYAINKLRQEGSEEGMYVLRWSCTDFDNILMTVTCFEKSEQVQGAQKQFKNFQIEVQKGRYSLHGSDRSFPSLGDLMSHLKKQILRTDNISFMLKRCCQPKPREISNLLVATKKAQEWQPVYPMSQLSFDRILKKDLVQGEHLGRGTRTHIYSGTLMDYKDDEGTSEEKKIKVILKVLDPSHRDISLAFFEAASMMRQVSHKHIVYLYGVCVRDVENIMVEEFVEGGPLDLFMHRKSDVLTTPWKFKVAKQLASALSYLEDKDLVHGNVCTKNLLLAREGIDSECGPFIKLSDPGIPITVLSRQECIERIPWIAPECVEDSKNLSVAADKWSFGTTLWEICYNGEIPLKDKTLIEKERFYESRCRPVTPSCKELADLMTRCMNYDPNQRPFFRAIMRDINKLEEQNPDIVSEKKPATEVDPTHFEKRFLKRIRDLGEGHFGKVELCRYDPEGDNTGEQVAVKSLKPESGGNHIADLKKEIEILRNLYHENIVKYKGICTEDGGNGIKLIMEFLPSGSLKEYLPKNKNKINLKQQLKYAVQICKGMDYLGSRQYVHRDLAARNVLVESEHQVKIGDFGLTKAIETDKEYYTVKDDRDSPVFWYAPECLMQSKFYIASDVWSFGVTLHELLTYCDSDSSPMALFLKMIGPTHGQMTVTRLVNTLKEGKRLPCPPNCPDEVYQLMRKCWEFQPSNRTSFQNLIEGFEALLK
Chain of Tyrosine-protein kinase JAK2 (O60674 whole entry, the tested form may be a part): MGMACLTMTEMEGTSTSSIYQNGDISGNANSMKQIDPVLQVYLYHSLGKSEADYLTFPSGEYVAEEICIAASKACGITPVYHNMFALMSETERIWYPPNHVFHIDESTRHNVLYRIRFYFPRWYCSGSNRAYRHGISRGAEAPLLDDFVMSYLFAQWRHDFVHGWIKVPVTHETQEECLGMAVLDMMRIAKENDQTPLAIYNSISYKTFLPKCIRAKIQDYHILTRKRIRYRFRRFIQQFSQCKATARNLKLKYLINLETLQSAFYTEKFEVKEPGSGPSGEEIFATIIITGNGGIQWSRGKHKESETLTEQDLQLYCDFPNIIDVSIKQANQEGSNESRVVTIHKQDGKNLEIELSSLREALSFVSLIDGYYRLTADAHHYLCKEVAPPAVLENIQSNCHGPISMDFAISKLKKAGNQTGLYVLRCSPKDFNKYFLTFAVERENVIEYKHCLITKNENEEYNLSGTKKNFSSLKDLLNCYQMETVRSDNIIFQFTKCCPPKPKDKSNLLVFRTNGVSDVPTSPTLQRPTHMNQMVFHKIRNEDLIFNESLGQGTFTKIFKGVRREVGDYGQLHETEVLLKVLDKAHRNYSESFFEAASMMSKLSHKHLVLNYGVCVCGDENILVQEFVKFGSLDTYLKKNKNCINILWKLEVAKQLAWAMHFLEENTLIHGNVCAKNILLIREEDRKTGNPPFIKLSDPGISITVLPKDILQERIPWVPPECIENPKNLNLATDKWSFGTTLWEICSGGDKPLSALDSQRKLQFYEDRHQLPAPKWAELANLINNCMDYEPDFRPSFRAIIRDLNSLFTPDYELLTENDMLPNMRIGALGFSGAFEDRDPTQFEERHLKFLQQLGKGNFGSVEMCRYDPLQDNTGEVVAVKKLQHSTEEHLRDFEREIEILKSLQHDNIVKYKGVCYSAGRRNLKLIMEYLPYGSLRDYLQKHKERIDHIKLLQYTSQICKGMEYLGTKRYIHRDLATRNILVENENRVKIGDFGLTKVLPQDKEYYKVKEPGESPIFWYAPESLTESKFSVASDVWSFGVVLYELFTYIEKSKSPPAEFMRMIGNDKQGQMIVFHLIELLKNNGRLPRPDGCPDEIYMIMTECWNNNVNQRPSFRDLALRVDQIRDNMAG

As to `NC(=O)c1cnc2[nH]ccc2c1N[C@@H]1C[C@H]2CC[C@@H]1C2` (racemic), the IC50 came out at 3.2 nM in series [1], 15 nM in series [2] and 24 nM in [4]. Moreover, the CLint scaled at 0.2 µM in series [3] turned out to be 859 mL/min/kg.

In the case of `NC(=O)c1cnc2[nH]ccc2c1NC12CC3CC(CC(C3)C1)C2`, the IC50 in [1] was 10 nM; in series [2] it was 120 nM; in series [4] it was 110 nM.

Turning to `C[C@@H]1CCCC[C@@H]1Nc1c(C(N)=O)cnc2[nH]ccc12`, in [5], the CLint scaled was above 1000 mL/min/kg. The IC50 in series [6] turned out to be 86 nM.

For `NC(=O)c1cnc2[nH]ccc2c1NC1C2CC3CC(C2)CC1C3` (configuration not stated), the IC50 amounted to 2.1 nM in series [1], 11 nM in series [2] and 12 nM in [4]. Also, the CLint scaled at 0.2 µM in series [3] was above 1000 mL/min/kg.

Regarding `Br.NC(=O)c1cnc2[nH]ccc2c1NC1C2CC3CC1CC(O)(C3)C2` (configuration not stated), the clearance in [7] is 29 mL/min/kg. Further, the figures for the half-life in [8] and in series [16] were 4.72 h and 2.12 h, respectively. Moreover, the AUC(0-inf) in series [9] stood at 575 ng·h/mL; in [14], 264 ng·h/mL. Besides, in series [10], the Vd worked out at 1.83 L/kg. Also, the Cmax in series [11] turned out to be 126 ng/mL. The Tmax in [12] turned out to be 0.25 h. Besides, the bioavailability in series [13] stood at 45.9%. Also, the IC50 in [15] came out at 10 nM. In series [3], the CLint scaled at 0.2 µM is 124 mL/min/kg.

Consider `COC12CC3CC(C1)C(Nc1c(C(N)=O)cnc4[nH]ccc14)C(C3)C2` (configuration not stated), for which the IC50 in [1] was 0.63 nM; in series [2], 5 nM; in [4] it was 7.8 nM. In addition, the CLint scaled at 0.2 µM in series [3] is above 1000 mL/min/kg.

With `NC(=O)c1cnc2[nH]ccc2c1NC1C2CC3CC1CC(F)(C3)C2` (configuration not stated), the IC50 worked out at 2.1 nM in series [1], 11 nM in [2] and 19 nM in series [4]. In addition, the CLint scaled at 0.2 µM in [3] was above 1000 mL/min/kg.
